Compounds with a hit are over-represented: about 4.1% of the library has one in this group of screens.
KCNK9 inh = blocks the human KCNK9 two-pore domain potassium channel | Q9NPC2 | HEK293 KCNK9, FluxOR thallium flux fluorescence; active compounds read low | B-score at 10 µM | actives 1.2% (n = 310,000) | AID 488922;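 active means ratio B-score over 3 SD below the library mean, with starting fluorescence within 5 SD of its mean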;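 further: negative B-score means less thallium flux so channel inhibition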
hERG protect = compounds protecting human hERG from proarrhythmic drug block. actives 0.51% (n = 310,000). activation (rescue from dofetilide block), less the hit threshold, % at 10 µM. CHO-hERG, FluxOR thallium flux, dofetilide IC70 present. Q12809. AID 1511;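 active means activation above the mean of controls blocked by dofetilide plus 5 SD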;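 further: thallium influx through hERG after potassium depolarization seen as dye fluorescence rise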
KCNQ1 block = inhibitors of human KCNQ1 potassium channel | P51787 | CHO-K1 KCNQ1, FluxOR thallium flux fluorescence; active compounds read high | B-score at 10 µM | actives 1.3% (n = 310,000) | AID 2642;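 active means compounds whose thallium flux B-score, printed positive for inhibition, exceeds three library SD while starting fluorescence stays within three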;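 further: channel opened by potassium depolarization with thallium stimulus after 20 min compound exposure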
KCNK3 inh = human KCNK3 channel inhibition, primary screen | CHO-KCNK3 thallium flux, FluxOR fluorescence; active compounds read low | B-score at 10 µM | actives 0.84% (n = 340,000) | AID 602410;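 active means B-score under library mean minus 4 SD, starting fluorescence ratio at most library mean plus 5 SD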;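 further: more negative B-score means stronger inhibition of thallium flux through KCNK3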
KCNQ1 pot = potentiators or activators of human KCNQ1 potassium channel; actives 0.35% (n = 310,000); P51787; CHO-K1 KCNQ1, thallium flux FluxOR fluorescence; active compounds read high; B-score at 10 µM; AID 2648;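 active means fluorescence ratio B-score, a plate-corrected score, at least three library SD, with initial intensity B-score within 5 SD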
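assay system = KCNQ1-transfected CHO-K1 cells | medium = assay buffer with matched DMSO | probe or stimulus = depolarizing K+/Tl+ stimulus, K2SO4 and Tl2SO4 each 12.5 mM in 5x stock | dosing = single dose | incubation = dye 90 min, compound 20 min, room temperature | detection = kinetic FluxOR fluorescence, 10 s baseline plus 110 s post-stimulus | evaluation = ratio B score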
Cl transport mod = modulates chloride dependent transport by human KCC2 | Q9H2X9 | KCC2 cells, thallium flux FluoZin-2 fluorescence | B-score of Tl+ flux slope (higher = more flux/activation; lower = inhibition) at 10 µM | actives 2.2% (n = 190,000) | AID 1456;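 active means thallium flux slope and its plate-corrected score both differing from the plate sample mean at a set confidence after two filtering rounds, in either direction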;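 further: slope of fluorescence scaled to starting intensity during 10 to 20 s after thallium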
KCNK9 block conf = human KCNK9 inhibitor confirmation | inhibition, % at 10 µM | AID 492992 | shares compounds with KCNK9 inh | HEK293 KCNK9 cells, FluxOR thallium flux fluorescence | actives 43% (n = 4,900);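 active means thallium signal inhibited by more than 5 SD of the compound-free buffer control wells, on both duplicate plates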;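 further: 0% = assay buffer control wells without compound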
Kir2-1 spec = tests whether KCNK9 modulators also affect mouse Kir2.1; shares compounds with KCNK9 inh; Kir2.1 cells, FluxOR thallium flux fluorescence; inhibition, % at 10 µM; actives 4% (n = 4,900); AID 492993;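 active means thallium signal drop more than 5 SD beyond the mean of the no-compound control wells, seen in both duplicate plates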;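 further: signal is fluorescence rise after thallium addition divided by baseline fluorescence; plate controls were assay buffer only for no effect and full block by chlorpromazine control for full effect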
HEK293 Tl ctr = second check of KCNK9 modulator effects in non-induced HEK293 cells. FluxOR thallium flux. actives 40% (n = 4,900). inhibition, % at 10 µM. shares compounds with KCNK9 inh;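 active means thallium signal drop beyond 5 SD of the untreated control mean, on both duplicate plates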;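 further: plate controls were buffer only IC0 wells for no effect and SID17386958 at its maximal inhibitory level for full effect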
* = called active by the depositor.

CCC(=O)Nc1ccc2nc(C3CC3)n(Cc3ccc(C(C)(C)C)cc3)c(=O)c2c1 was read as KCNK9 inh inactive, hERG protect -8, KCNQ1 block inactive, KCNK3 inh inactive, KCNQ1 pot inactive and Cl transport mod -0.29.
`COc1ccc(CC2(C)OC(c3ccc(C)cc3)=NN2C(C)=O)cc1` (stereo not drawn) gave KCNK9 inh inactive, hERG protect -17, KCNQ1 block inactive, KCNK3 inh inactive, KCNQ1 pot inactive, Cl transport mod -0.025, KCNK9 block conf inactive, Kir2-1 spec inactive and HEK293 Tl ctr inactive.
`O=C(CN1C(=O)c2ccccc2S1(=O)=O)Nc1cccc(S(=O)(=O)N2CCCCC2)c1` gave KCNK3 inh inactive.
For COc1ccc2c(C(=O)c3ccc(Cl)cc3)n(CCCC(N)=O)[n+]([O-])c2c1 the results were KCNK9 inh inactive, hERG protect -8, KCNQ1 block inactive, KCNK3 inh inactive and KCNQ1 pot inactive.
Screening O=C(CN1CCN(c2ccccc2)CC1)Nc1c(C(=O)C2CC2)oc2ccccc12 returned KCNK9 inh -11*, hERG protect -5, KCNQ1 block inactive, KCNK3 inh inactive, KCNQ1 pot inactive, Cl transport mod -0.54, KCNK9 block conf 32%*, Kir2-1 spec inactive and HEK293 Tl ctr inactive.
O=C(N/N=C/c1ccccc1OC(F)F)C1=COCCO1 was read as KCNK9 inh inactive, hERG protect 1, KCNQ1 block inactive, KCNK3 inh inactive, KCNQ1 pot inactive and Cl transport mod 0.31.
`O=C(Nc1ccccc1-c1nnc(SCc2ccccc2Cl)o1)c1ccccc1` gave KCNK9 inh inactive, hERG protect -8, KCNQ1 block inactive, KCNK3 inh inactive, KCNQ1 pot inactive, Cl transport mod -0.043, KCNK9 block conf inactive, Kir2-1 spec inactive and HEK293 Tl ctr inactive.
Screening Cc1cc(C)c(C(=O)C2OC(=O)C(C)(C)C(=O)C2(C)C)c(C)c1 (stereo not drawn) returned KCNK9 inh inactive, hERG protect -11, KCNQ1 block inactive, KCNK3 inh inactive, KCNQ1 pot inactive, Cl transport mod -1.3, KCNK9 block conf inactive, Kir2-1 spec inactive and HEK293 Tl ctr inactive.
`CC(C)[C@H](NC(=O)[C@@H]1Cc2c([nH]c3ccccc23)C2c3ccccc3C(=O)N21)C(=O)N1CCC[C@@H]1C(=O)O` (stereo partly drawn) gave KCNK9 inh inactive, hERG protect -5, KCNQ1 block inactive, KCNK3 inh inactive and KCNQ1 pot inactive.
For COc1ccc2nc(N/C(N)=N/C(=S)Nc3cccc(C)c3)nc(C)c2c1 the results were KCNK9 inh inactive, hERG protect -8, KCNQ1 block inactive, KCNK3 inh inactive, KCNQ1 pot inactive and Cl transport mod -0.21.
For CC12CCC(=O)N1C(C(=O)N1CCN(S(=O)(=O)c3ccc(Br)cc3Cl)CC1)CS2 (stereo not drawn) the results were KCNK9 inh inactive, hERG protect -12, KCNQ1 block inactive, KCNK3 inh inactive and KCNQ1 pot inactive.
Screening NC(=O)C1CCN(CC(=O)N2N=CCC2c2ccccc2)CC1 (stereo not drawn) returned KCNK9 inh -8.9*, hERG protect -7, KCNQ1 block inactive, KCNK3 inh inactive, KCNQ1 pot inactive, Cl transport mod 0.051, KCNK9 block conf inactive, Kir2-1 spec inactive and HEK293 Tl ctr inactive.

Assay outcomes (PubChem BioAssay)
